ChEMBL document CHEMBL1759847, “Design and synthesis of isoquinolines and benzimidazoles as RAF kinase inhibitors” (Bioorg Med Chem Lett, 2011)

biological target: RAF proto-oncogene serine/threonine-protein kinase (Homo sapiens, UniProt P04049); assay: Inhibition of human cRAF using [gamma-33P-ATP] as a substrate by scintillation counting
Procedure, shortened: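 Recombinant human c-RAF (5–10 mU) in 25 mM Tris pH 7.5 with 0.02 mM EGTA, 10 mM Mg acetate and 0.66 mg/mL myelin basic protein as phosphoacceptor; started by adding MgATP mix containing [γ-33P]ATP (approx. 500 cpm/pmol). Incubated 40 min at room temperature, stopped with 3% phosphoric acid, spotted on P30 filtermat, washed, dried and counted by scintillation.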

Sequence of RAF proto-oncogene serine/threonine-protein kinase (P04049 whole entry): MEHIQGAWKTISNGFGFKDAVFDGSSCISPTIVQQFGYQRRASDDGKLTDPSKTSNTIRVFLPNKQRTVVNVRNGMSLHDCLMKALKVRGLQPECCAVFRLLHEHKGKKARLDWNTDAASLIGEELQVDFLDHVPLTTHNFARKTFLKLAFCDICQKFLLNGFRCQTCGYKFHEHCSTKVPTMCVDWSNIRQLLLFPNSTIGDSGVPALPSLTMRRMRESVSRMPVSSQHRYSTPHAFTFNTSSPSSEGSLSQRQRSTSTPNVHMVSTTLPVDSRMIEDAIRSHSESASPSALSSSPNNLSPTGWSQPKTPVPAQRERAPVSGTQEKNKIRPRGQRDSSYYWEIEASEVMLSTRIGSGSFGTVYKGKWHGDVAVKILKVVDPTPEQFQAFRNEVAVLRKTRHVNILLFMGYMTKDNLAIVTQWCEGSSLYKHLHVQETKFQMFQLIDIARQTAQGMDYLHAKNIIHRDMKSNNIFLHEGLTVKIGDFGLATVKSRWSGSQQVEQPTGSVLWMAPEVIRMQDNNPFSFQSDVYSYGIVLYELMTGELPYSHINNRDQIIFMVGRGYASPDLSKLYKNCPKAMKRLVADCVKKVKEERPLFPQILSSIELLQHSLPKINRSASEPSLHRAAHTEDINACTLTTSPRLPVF

Structure (SMILES) | IC50
CNC(=O)c1cc2ccc(CCNC(=O)Nc3cc(C)c(Cl)cc3OC)cc2cn1 | 190 nM
CNC(=O)c1cc2ccc(CCNC(=O)Nc3cccc(C(F)(F)F)c3)cc2cn1 | 360 nM
CNC(=O)c1cc2ccc(CCNC(=O)Nc3cccc(OC(F)(F)F)c3)cc2cn1 | 260 nM
CNC(=O)c1cc2ccc(CCNC(=O)Nc3cccc(S(=O)(=O)C(F)(F)F)c3)cc2cn1 | 200 nM
CNC(=O)c1cc2ccc(CCNC(=O)Nc3ccc(C(F)(F)F)cc3)cc2cn1 | 370 nM
CNC(=O)c1cc2ccc(CCNC(=O)Nc3ccc(C)c(C(F)(F)F)c3)cc2cn1 | 200 nM
CNC(=O)c1cc2ccc(CCNC(=O)Nc3ccc(Cl)c(C(F)(F)F)c3)cc2cn1 | 160 nM
CNC(=O)c1cc2ccc(CCNC(=O)Nc3ccc(F)c(C(F)(F)F)c3)cc2cn1 | 240 nM
CNC(=O)c1cc2ccc(CCNC(=O)Nc3cc(C(F)(F)F)ccc3F)cc2cn1 | 250 nM
CNC(=O)c1cc2ccc(CCNC(=O)Nc3cc(C(F)(F)F)ccc3OC)cc2cn1 | 120 nM
CNC(=O)c1cc2ccc(CCNC(=O)Nc3cc(C(F)(F)F)ccc3OCCN(C)C)cc2cn1 | 450 nM
CNC(=O)c1cc2ccc(CCNC(=O)Nc3cc(Cl)c(C)cc3OC)cc2cn1 | 110 nM
CNC(=O)c1cc2ccc(CCNC(=O)Nc3cc(C(F)(F)F)c(Cl)cc3OC)cc2cn1 | 80 nM
CNC(=O)c1cc2ccc(CCNC(=O)Nc3cc(C(F)(F)F)c(Cl)cc3OCCN(C)C)cc2cn1 | 340 nM
CNC(=O)c1nc2ccc(CCNC(=O)Nc3cc(C(F)(F)F)ccc3OC)cc2[nH]1 | 340 nM
COC(=O)Nc1nc2ccc(CCNC(=O)Nc3cc(C(F)(F)F)ccc3OC)cc2[nH]1 | 810 nM
COc1ccc(C(F)(F)F)cc1NC(=O)NCCc1ccc2nc(NC(C)=O)[nH]c2c1 | 170 nM

Structure (SMILES) | IC50
CNC(=O)c1nc2ccc(CCNC(=O)Nc3ccc(Cl)c(C(F)(F)F)c3)cc2[nH]1 | 280 nM
COC(=O)Nc1nc2ccc(CCNC(=O)Nc3ccc(Cl)c(C(F)(F)F)c3)cc2[nH]1 | 660 nM
CC(=O)Nc1nc2ccc(CCNC(=O)Nc3ccc(Cl)c(C(F)(F)F)c3)cc2[nH]1 | 140 nM
CC(=O)Nc1nc2ccc(CCNC(=O)Nc3cccc(C(F)(F)F)c3)cc2[nH]1 | 480 nM
CC(=O)Nc1nc2ccc(CCNC(=O)Nc3ccc(Cl)c(Cl)c3)cc2[nH]1 | 480 nM
CC(=O)Nc1nc2ccc(CCNC(=O)Nc3ccc(C)c(Cl)c3)cc2[nH]1 | 530 nM
COc1cc(C)c(Cl)cc1NC(=O)NCCc1ccc2nc(NC(C)=O)[nH]c2c1 | 190 nM
COc1cc(Cl)c(C)cc1NC(=O)NCCc1ccc2nc(NC(C)=O)[nH]c2c1 | 320 nM
CNCCOc1ccc(C)cc1NC(=O)NCCc1ccc2nc(NC(C)=O)[nH]c2c1 | 580 nM
CNCCOc1cc(Cl)c(C)cc1NC(=O)NCCc1ccc2nc(NC(C)=O)[nH]c2c1 | 490 nM
CNCCOc1ccc(C(F)(F)F)cc1NC(=O)NCCc1ccc2nc(NC(C)=O)[nH]c2c1 | 210 nM
CNCCOc1cc(Cl)c(C(F)(F)F)cc1NC(=O)NCCc1ccc2nc(NC(C)=O)[nH]c2c1 | 230 nM
CC(=O)Nc1nc2ccc(CCNC(=O)Nc3cc(C)c(Cl)cc3OCCN)cc2[nH]1 | 550 nM
CC(=O)Nc1nc2ccc(CCNC(=O)Nc3cc(C(F)(F)F)ccc3OCCN)cc2[nH]1 | 250 nM
CC(=O)Nc1nc2ccc(CCNC(=O)Nc3cc(C(F)(F)F)c(Cl)cc3OCCN)cc2[nH]1 | 180 nM
CC(=O)Nc1nc2ccc(CCNC(=O)Nc3cc(C(F)(F)F)ccc3OCC3CCCN3)cc2[nH]1 (stereo not drawn) | 230 nM
